In brackets after ≈: the same amount, converted by molar mass.

A word on the MIC: it is the lowest concentration found to suppress growth.

Holding throughout (type): functional
In assay [1] the test system is Staphylococcus aureus. In words: Minimum inhibitory concentration was evaluated in vitro against Staphylococcus aureus UC 76. The method in brief: (§1)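 Standard microtitration broth assay against a panel of 10 Gram-positive and Gram-negative organisms. MIC read in µg/mL and averaged over multiple experiments.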
In another assay the test system is Pseudomonas aeruginosa. In words: Minimum inhibitory concentration was evaluated in vitro against Pseudomonas aeruginosa UI-18. A digest of the protocol: as §1
Assay [2] concerns Streptococcus pyogenes. The assay is described as follows: Minimum inhibitory concentration was evaluated in vitro against Streptococcus pyogenes C 203. A digest of the protocol: as §1
The next assay concerns Streptococcus pneumoniae. In words: Minimum inhibitory concentration was evaluated in vitro against Streptococcus pneumoniae SV-1. The method in brief:
as §1

A further assay concerns Enterobacter cloacae. In words: Minimum inhibitory concentration in vitro against Enterobacter cloacae MA 2646.
In the next assay the test system is Klebsiella pneumoniae. In words: Minimum inhibitory concentration was evaluated in vitro against Klebsiella pneumoniae MGH2. The method in brief: as §1
Assay [3] relates to Streptococcus pyogenes. The assay is described as follows: Antibacterial activity measured as mouse protection against Streptococcus pyogenes C 203 after subcutaneous administration. To be noted: for ED50: Streptococcus pyogenes, C 203, sc, read-out: PD50.
The subject of assay [4] is Streptococcus pyogenes. In words: Compounds were evaluated in vivo for antibacterial activity for mouse protection against Streptococcus pyogenes C 203 after oral administration. The conditions noted are these: for ED50: Streptococcus pyogenes, C 203, po, read-out: PD50.
A further assay relates to Enterococcus faecalis. The assay is described as follows: Minimum inhibitory concentration was evaluated in vitro against Enterococcus faecalis MGH-2. The method in brief: as §1
For another assay, the system named is Escherichia coli. In words: Antibacterial activity in vitro against Escherichia coli Vogel. The conditions noted are these: Escherichia coli; read-out: MIC. The method in brief:
as §1

Assay [5] relates to Staphylococcus aureus. The assay is described as follows: Minimum inhibitory concentration was evaluated in vitro against Staphylococcus aureus H 228. The method in brief:
as §1

The next assay relates to Providencia rettgeri. The assay is described as follows: Minimum inhibitory concentration was evaluated in vitro against Providencia rettgeri M1771. A digest of the protocol:
as §1

The mark [6] stands for this setting: Staphylococcus aureus, read-out: MIC.
The mark [7] stands for this setting: Pseudomonas aeruginosa, read-out: MIC.
[8] abbreviates: Streptococcus pyogenes, read-out: MIC.
The mark [9] stands for this setting: Streptococcus pneumoniae, read-out: MIC.
Where [10] appears, read: Enterobacter cloacae, read-out: MIC.
[11] abbreviates: Klebsiella pneumoniae, read-out: MIC.
Setting [12] is: Enterococcus faecalis, read-out: MIC.
[13] abbreviates: Providencia rettgeri, read-out: MIC.

`COc1c(N2CCC(CN)C2)c(F)cc2c(=O)c(C(=O)O)cn(C3CC3)c12` (centres undefined): the minimal inhibitory concentration (MIC) amounted to 0.003 µg/mL (≈ 0.00799 µM) with Staphylococcus aureus [1] (setting [6]); 0.8 µg/mL (≈ 2.13 µM) in the assay on Pseudomonas aeruginosa (setting [7]); 0.003 µg/mL (≈ 0.00799 µM) with Streptococcus pyogenes [2] (setting [8]); 0.003 µg/mL (≈ 0.00799 µM) with Streptococcus pneumoniae (setting [9]); 0.05 µg/mL (≈ 0.133 µM) in the assay with Enterobacter cloacae (setting [10]); 0.1 µg/mL (≈ 0.266 µM) with Klebsiella pneumoniae (setting [11]). Also, the MIC worked out at 0.013 µg/mL (≈ 0.0346 µM) in the assay with Enterococcus faecalis (setting [12]), 0.05 µg/mL (≈ 0.133 µM) in the assay with Escherichia coli, 0.025 µg/mL (≈ 0.0666 µM) in the assay with Staphylococcus aureus [5] (setting [6]) and 0.1 µg/mL (≈ 0.266 µM) in the assay with Providencia rettgeri (setting [13]). In addition, the ED50 with Streptococcus pyogenes [3] was found to be 0.6 mg/kg; in the assay with Streptococcus pyogenes [4], 11 mg/kg.
Turning to `NCC1CCN(c2nc3c(cc2F)c(=O)c(C(=O)O)cn3-c2ccc(F)cc2F)C1` (centres undefined), the MIC with Staphylococcus aureus [1] (setting [6]) was 0.013 µg/mL (≈ 0.0311 µM); with Pseudomonas aeruginosa (setting [7]) it was 0.4 µg/mL (≈ 0.956 µM); in the assay with Streptococcus pyogenes [2] (setting [8]), 0.025 µg/mL (≈ 0.0598 µM); with Streptococcus pneumoniae (setting [9]) it was 0.025 µg/mL (≈ 0.0598 µM); with Enterobacter cloacae (setting [10]) it was 0.05 µg/mL (≈ 0.12 µM); in the assay on Klebsiella pneumoniae (setting [11]) it was 0.1 µg/mL (≈ 0.239 µM). The MIC is 0.025 µg/mL (≈ 0.0598 µM) with Enterococcus faecalis (setting [12]), 0.05 µg/mL (≈ 0.12 µM) in the assay on Escherichia coli, 0.05 µg/mL (≈ 0.12 µM) in the assay on Staphylococcus aureus [5] (setting [6]) and 0.2 µg/mL (≈ 0.478 µM) with Providencia rettgeri (setting [13]). For the same compound, the ED50 worked out at 1 mg/kg in the assay with Streptococcus pyogenes [3] and 10 mg/kg in the assay with Streptococcus pyogenes [4].
For the compound `CCN[C@H](C)[C@@H]1CCN(c2c(F)cc3c(=O)c(C(=O)O)cn(C4CC4)c3c2C(F)(F)F)C1`, the MIC in the assay on Staphylococcus aureus [1] (setting [6]) stood at 0.05 µg/mL (≈ 0.11 µM); in the assay with Pseudomonas aeruginosa (setting [7]), 6.3 µg/mL (≈ 13.8 µM); with Streptococcus pyogenes [2] (setting [8]), 0.1 µg/mL (≈ 0.22 µM); in the assay on Streptococcus pneumoniae (setting [9]) it was 0.05 µg/mL (≈ 0.11 µM); in the assay on Enterobacter cloacae (setting [10]), 1.6 µg/mL (≈ 3.51 µM); with Klebsiella pneumoniae (setting [11]), 1.6 µg/mL (≈ 3.51 µM). Also, the minimal inhibitory concentration (MIC) in the assay on Enterococcus faecalis (setting [12]) was 0.1 µg/mL (≈ 0.22 µM); in the assay on Escherichia coli, 0.8 µg/mL (≈ 1.76 µM); in the assay with Staphylococcus aureus [5] (setting [6]), 0.05 µg/mL (≈ 0.11 µM); in the assay on Providencia rettgeri (setting [13]), 3.1 µg/mL (≈ 6.81 µM). In addition, the results for the ED50 with Streptococcus pyogenes [3] and in the assay on Streptococcus pyogenes [4] were 0.8 mg/kg and 2 mg/kg, respectively.
As for `CCNCC1CCN(c2c(F)cc3c(=O)c(C(=O)O)cn(C4CC4)c3c2OC)C1` (centres undefined), the MIC in the assay on Staphylococcus aureus [1] (setting [6]) turned out to be 0.006 µg/mL (≈ 0.0149 µM); in the assay on Pseudomonas aeruginosa (setting [7]) it was 1.6 µg/mL (≈ 3.97 µM); with Streptococcus pyogenes [2] (setting [8]), 0.013 µg/mL (≈ 0.0322 µM); in the assay with Streptococcus pneumoniae (setting [9]), 0.013 µg/mL (≈ 0.0322 µM); in the assay on Enterobacter cloacae (setting [10]), 0.1 µg/mL (≈ 0.248 µM); with Klebsiella pneumoniae (setting [11]) it was 0.2 µg/mL (≈ 0.496 µM). Moreover, the MIC was determined as 0.05 µg/mL (≈ 0.124 µM) in the assay with Enterococcus faecalis (setting [12]), 0.1 µg/mL (≈ 0.248 µM) with Escherichia coli, 0.025 µg/mL (≈ 0.062 µM) in the assay on Staphylococcus aureus [5] (setting [6]) and 0.4 µg/mL (≈ 0.991 µM) in the assay with Providencia rettgeri (setting [13]). Also, the ED50 with Streptococcus pyogenes [3] amounted to 0.4 mg/kg; in the assay with Streptococcus pyogenes [4], 4 mg/kg.
Take `CCNC(C)C1CCN(c2cc3c(c(N)c2F)c(=O)c(C(=O)O)cn3C2CC2)C1` (racemic): the MIC was found to be 0.025 µg/mL (≈ 0.0621 µM) in the assay with Staphylococcus aureus [1] (setting [6]); 1.6 µg/mL (≈ 3.98 µM) in the assay on Pseudomonas aeruginosa (setting [7]); 0.013 µg/mL (≈ 0.0323 µM) in the assay with Streptococcus pyogenes [2] (setting [8]); 0.013 µg/mL (≈ 0.0323 µM) with Streptococcus pneumoniae (setting [9]); 0.1 µg/mL (≈ 0.248 µM) in the assay on Enterobacter cloacae (setting [10]); 0.2 µg/mL (≈ 0.497 µM) in the assay on Klebsiella pneumoniae (setting [11]). Besides, the minimal inhibitory concentration (MIC) in the assay with Enterococcus faecalis (setting [12]) was determined as 0.05 µg/mL (≈ 0.124 µM); with Escherichia coli, 0.1 µg/mL (≈ 0.248 µM); in the assay with Staphylococcus aureus [5] (setting [6]), 0.05 µg/mL (≈ 0.124 µM); with Providencia rettgeri (setting [13]) it was 0.8 µg/mL (≈ 1.99 µM). Further, the ED50 with Streptococcus pyogenes [3] is 1 mg/kg. This compound also had a PD50 in the assay with Streptococcus pyogenes [4] of 5 mg/kg.
For `CCN[C@@H](C)[C@@H]1CCN(c2c(F)c(N)c3c(=O)c(C(=O)O)cn(C4CC4)c3c2F)C1` (stereo in doubt; 32H-S,S), the MIC with Staphylococcus aureus [1] turned out to be 0.05 µg/mL (≈ 0.119 µM); in the assay on Pseudomonas aeruginosa, 3.1 µg/mL (≈ 7.37 µM); in the assay with Streptococcus pyogenes [2], 0.2 µg/mL (≈ 0.476 µM); against Streptococcus pneumoniae, 0.05 µg/mL (≈ 0.119 µM); against Enterobacter cloacae it was 0.4 µg/mL (≈ 0.951 µM); with Klebsiella pneumoniae it was 0.4 µg/mL (≈ 0.951 µM). In addition, the MIC in the assay with Enterococcus faecalis was 0.2 µg/mL (≈ 0.476 µM); in the assay on Escherichia coli, 0.2 µg/mL (≈ 0.476 µM); in the assay with Staphylococcus aureus [5] it was 0.1 µg/mL (≈ 0.238 µM); in the assay with Providencia rettgeri it was 1.6 µg/mL (≈ 3.81 µM). The PD50 with Streptococcus pyogenes [3] came to 9 mg/kg; with Streptococcus pyogenes [4], 13 mg/kg.
Consider `CN[C@H](C)[C@@H]1CCN(c2c(F)cc3c(=O)c(C(=O)O)cn(C4CC4)c3c2C(F)(F)F)C1`, for which the MIC with Staphylococcus aureus [1] (setting [6]) came out at 0.025 µg/mL (≈ 0.0566 µM); with Pseudomonas aeruginosa (setting [7]) it was 6.3 µg/mL (≈ 14.3 µM); with Streptococcus pyogenes [2] (setting [8]), 0.05 µg/mL (≈ 0.113 µM); in the assay with Streptococcus pneumoniae (setting [9]), 0.05 µg/mL (≈ 0.113 µM); with Enterobacter cloacae (setting [10]), 0.4 µg/mL (≈ 0.906 µM); in the assay with Klebsiella pneumoniae (setting [11]), 1.6 µg/mL (≈ 3.62 µM). For the same compound, the MIC with Enterococcus faecalis (setting [12]) came out at 0.1 µg/mL (≈ 0.227 µM); with Escherichia coli, 0.2 µg/mL (≈ 0.453 µM); with Staphylococcus aureus [5] (setting [6]) it was 0.05 µg/mL (≈ 0.113 µM); in the assay on Providencia rettgeri (setting [13]) it was 3.1 µg/mL (≈ 7.02 µM). Moreover, the values for the ED50 in the assay with Streptococcus pyogenes [3] and with Streptococcus pyogenes [4] were 2 mg/kg and 3 mg/kg, respectively.

For the origin of these results see ChEMBL document CHEMBL1126988, “Quinolone antibacterials containing the new 7-[3-(1-aminoethyl)-1- pyrrolidinyl] side chain: the effects of the 1-aminoethyl moiety and its stereochemical configurations on potency and in vivo efficacy” (J Med Chem, 1993).
